Assay results: ChEMBL document CHEMBL1142420, “Synthesis and DNA-cleaving activity of lactenediynes conjugated with DNA-complexing moieties” (2008)

Assays:
Type in all cases: functional
BT-549 = assay: Cytotoxicity against human BT549 cells after 48 hrs by SRB assay; conditions: BT-549, 48 h
In short: (§1)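 Run at NCI: cell lines exposed 48 h to a range of concentrations, with untreated controls under identical conditions. Growth measured by sulforhodamine B staining with colorimetric read-out. Percent growth computed from test, time-zero and control absorbances. GI50, TGI and LC50 read from PG versus log10 molar concentration as the concentrations giving PG = 50, 0 and -50.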

786-0 = assay: Cytotoxicity against human 786-0 cells after 48 hrs by SRB assay; conditions: 786-0, 48 h; in short: as §1
HCC 2998 = assay: Cytotoxicity against human HCC2998 cells after 48 hrs by SRB assay; conditions: HCC 2998, 48 h; in short: as §1
CAKI-1 = assay: Cytotoxicity against human CAKI1 cells after 48 hrs by SRB assay; conditions: CAKI-1, 48 h; in short: as §1
TK-10 = assay: Cytotoxicity against human TK10 cells after 48 hrs by SRB assay; conditions: TK-10, 48 h; in short: as §1
SNB-75 = assay: Cytotoxicity against human SNB75 cells after 48 hrs by SRB assay; conditions: SNB-75, 48 h; in short: as §1
HCT-116 = assay: Cytotoxicity against human HCT116 cells after 48 hrs by SRB assay; conditions: HCT-116, 48 h; in short: as §1
OVCAR-8 = assay: Cytotoxicity against human OVCAR8 cells after 48 hrs by SRB assay; conditions: OVCAR-8, 48 h; in short: as §1
NCI-H226 = assay: Cytotoxicity against human NCI-H226 cells after 48 hrs by SRB assay; conditions: NCI-H226, 48 h; in short: as §1
MCF7 = assay: Cytotoxicity against human MCF7 cells after 48 hrs by SRB assay; conditions: MCF7, 48 h; in short: as §1
UACC-257 = assay: Cytotoxicity against human UACC257 cells after 48 hrs by SRB assay; conditions: UACC-257, 48 h; in short: as §1
SW-620 = assay: Cytotoxicity against human SW620 cells after 48 hrs by SRB assay; conditions: SW-620, 48 h; in short: as §1
NCI-H322M = assay: Cytotoxicity against human NCI-H322M cells after 48 hrs by SRB assay; in short: as §1
SK-MEL-28 = assay: Cytotoxicity against human SK-MEL-28 cells after 48 hrs by SRB assay; conditions: SK-MEL-28, 48 h; in short: as §1
MDA-MB-231 = assay: Cytotoxicity against human MDA-MB-231 cells after 48 hrs by SRB assay; conditions: MDA-MB-231, 48 h; in short: as §1
SF-539 = assay: Cytotoxicity against human SF539 cells after 48 hrs by SRB assay; conditions: SF-539, 48 h; in short: as §1
HOP-62 = assay: Cytotoxicity against human HOP62 cells after 48 hrs by SRB assay; conditions: HOP-62, 48 h; in short: as §1
SF-295 = assay: Cytotoxicity against human SF295 cells after 48 hrs by SRB assay; conditions: SF-295, 48 h; in short: as §1
IGROV-1 = assay: Cytotoxicity against human IGROV1 cells after 48 hrs by SRB assay; conditions: IGROV-1, 48 h; in short: as §1
HT-29 = assay: Cytotoxicity against human HT29 cells after 48 hrs by SRB assay; conditions: HT-29, 48 h; in short: as §1
MDA-N = assay: Cytotoxicity against human MDA-N cells after 48 hrs by SRB assay; in short: as §1
HCT-15 = assay: Cytotoxicity against human HCT15 cells after 48 hrs by SRB assay; conditions: HCT-15, 48 h; in short: as §1
OVCAR-3 = assay: Cytotoxicity against human OVCAR-3 cells after 48 hrs by SRB assay; conditions: OVCAR-3, 48 h; in short: as §1
MDA-MB-435 = assay: Cytotoxicity against human MDA-MB-435 cells after 48 hrs by SRB assay; conditions: MDA-MB-435, 48 h; in short: as §1
UACC-62 = assay: Cytotoxicity against human UACC62 cells after 48 hrs by SRB assay; conditions: UACC-62, 48 h; in short: as §1
SK-OV-3 = assay: Cytotoxicity against human SKOV3 cells after 48 hrs by SRB assay; conditions: SK-OV-3, 48 h; in short: as §1
[1] = Cytotoxicity against human HS 578T cells after 48 hrs by SRB assay; in short: as §1
EKVX = assay: Cytotoxicity against human EKVX cells after 48 hrs by SRB assay; in short: as §1
NCI-H460 = assay: Cytotoxicity against human NCI-H460 cells after 48 hrs by SRB assay; conditions: NCI-H460, 48 h; in short: as §1
KM12 = assay: Cytotoxicity against human KM12 cells after 48 hrs by SRB assay; conditions: KM12, 48 h; in short: as §1
NCI/ADR-RES = assay: Cytotoxicity against human NCI/ADR-RES cells after 48 hrs by SRB assay; in short: as §1
A498 = assay: Cytotoxicity against human A498 cells after 48 hrs by SRB assay; conditions: A498, 48 h; in short: as §1
[2] = read-out: Log LC50 (the source's name) (converted)

CC(=O)O[C@@H]1C#C/C=C\C#CC[C@H]2C(=O)N(C(=O)OC(C)(C)C)[C@H]12
GI50 (BT-549): 24.5 µM
CC50 (BT-549; [2]): > 100 µM
TGI (BT-549; read-out: Log TGI (converted)): > 100 µM
GI50 (786-0): 11.5 µM
CC50 (786-0; [2]): > 100 µM
TGI (786-0; read-out: Log TGI (converted)): 69.2 µM
GI50 (HCC 2998): 34.7 µM
CC50 (HCC 2998; [2]): > 100 µM
TGI (HCC 2998; read-out: Log TGI (converted)): > 100 µM
GI50 (CAKI-1): 0.355 µM
CC50 (CAKI-1; [2]): 60.3 µM
TGI (CAKI-1; read-out: Log TGI (converted)): 6.46 µM
GI50 (TK-10): 35.5 µM
CC50 (TK-10; [2]): > 100 µM
TGI (TK-10; read-out: Log TGI (converted)): > 100 µM
GI50 (SNB-75): 38 µM
CC50 (SNB-75; [2]): > 100 µM
TGI (SNB-75; read-out: Log TGI (converted)): > 100 µM
GI50 (HCT-116): 25.7 µM
CC50 (HCT-116; [2]): > 100 µM
TGI (HCT-116; read-out: Log TGI (converted)): > 100 µM
GI50 (OVCAR-8): 14.5 µM
CC50 (OVCAR-8; [2]): > 100 µM
TGI (OVCAR-8; read-out: Log TGI (converted)): 89.1 µM
GI50 (NCI-H226): 39.8 µM
GI50 (MCF7): 1.1 µM
CC50 (MCF7; [2]): > 100 µM
TGI (MCF7; read-out: Log TGI (converted)): > 100 µM
CC50 (UACC-257; [2]): > 100 µM
TGI (UACC-257; read-out: Log TGI (converted)): > 100 µM
GI50 (UACC-257; read-out: pGI50 (converted)): 18.2 µM
GI50 (SW-620): 13.5 µM
CC50 (SW-620; [2]): > 100 µM
TGI (SW-620; read-out: Log TGI (converted)): > 100 µM
GI50 (NCI-H322M): > 100 µM
CC50 (NCI-H322M; [2]): > 100 µM
TGI (NCI-H322M; read-out: Log TGI (converted)): > 100 µM
GI50 (SK-MEL-28): 87.1 µM
CC50 (SK-MEL-28; [2]): > 100 µM
TGI (SK-MEL-28; read-out: Log TGI (converted)): > 100 µM
GI50 (MDA-MB-231): > 100 µM
CC50 (MDA-MB-231; [2]): > 100 µM
TGI (MDA-MB-231; read-out: Log TGI (converted)): > 100 µM
GI50 (SF-539): 0.724 µM
CC50 (SF-539; [2]): 25.7 µM
TGI (SF-539; read-out: Log TGI (converted)): 5.37 µM
GI50 (HOP-62): 5.01 µM
CC50 (HOP-62; [2]): > 100 µM
TGI (HOP-62; read-out: Log TGI (converted)): 38 µM
GI50 (SF-295): 30.9 µM
CC50 (SF-295; [2]): > 100 µM
TGI (SF-295; read-out: Log TGI (converted)): > 100 µM
GI50 (IGROV-1): 19.5 µM
CC50 (IGROV-1; [2]): > 100 µM
TGI (IGROV-1; read-out: Log TGI (converted)): > 100 µM
GI50 (HT-29): > 100 µM
CC50 (HT-29; [2]): > 100 µM
TGI (HT-29; read-out: Log TGI (converted)): > 100 µM
GI50 (MDA-N): 87.1 µM
CC50 (MDA-N; [2]): > 100 µM
TGI (MDA-N; read-out: Log TGI (converted)): > 100 µM
CC50 (HCT-15; [2]): > 100 µM
TGI (HCT-15; read-out: Log TGI (converted)): > 100 µM
GI50 (HCT-15; read-out: pGI50 (converted)): 40.7 µM
GI50 (OVCAR-3): 61.7 µM
CC50 (OVCAR-3; [2]): > 100 µM
TGI (OVCAR-3; read-out: Log TGI (converted)): > 100 µM
GI50 (MDA-MB-435): > 100 µM
CC50 (MDA-MB-435; [2]): > 100 µM
TGI (MDA-MB-435; read-out: Log TGI (converted)): > 100 µM
GI50 (UACC-62): 21.4 µM
CC50 (UACC-62; [2]): > 100 µM
TGI (UACC-62; read-out: Log TGI (converted)): > 100 µM
GI50 (SK-OV-3): 87.1 µM
CC50 (SK-OV-3; [2]): > 100 µM
TGI (SK-OV-3; read-out: Log TGI (converted)): > 100 µM
GI50 [1]: 53.7 µM
CC50 [1, 2]: > 100 µM
TGI ([1]; read-out: Log TGI (converted)): > 100 µM
GI50 (EKVX): > 100 µM
CC50 (EKVX; [2]): > 100 µM
TGI (EKVX; read-out: Log TGI (converted)): > 100 µM
GI50 (NCI-H460): 0.0933 µM
CC50 (NCI-H460; [2]): > 100 µM
TGI (NCI-H460; read-out: Log TGI (converted)): > 100 µM
GI50 (KM12): > 100 µM
CC50 (KM12; [2]): > 100 µM
TGI (KM12; read-out: Log TGI (converted)): > 100 µM
GI50 (NCI/ADR-RES): 28.8 µM
CC50 (NCI/ADR-RES; [2]): > 100 µM
TGI (NCI/ADR-RES; read-out: Log TGI (converted)): > 100 µM
GI50 (A498): 17 µM
CC50 (A498; [2]): > 100 µM
TGI (A498; read-out: Log TGI (converted)): 97.7 µM
